Vif imaging = HIV Vif self-association inhibitors, primary screen, imaging, HEK293T, single point; HEK293T cells, Vif self-association by quenched fluorescence, 24 h; inhibition, % at 7.49 µM; 340,000 tested, 0.35% active; in the data active means inhibition above about 50%, passing the limit was not always enough; inconclusive means no clear call, values can overlap the other calls; inactive means below about 31%
Statin myotox sup = suppressors of statin myotoxicity in C2C12 myotubes, primary screen, cell-based, single point, plate reader | AID 602340, 2012 | C2C12 myotubes + simvastatin, ATP luminescence, 48 h; scaled: DMSO 0, geranylgeraniol control 100 | rescue of ATP level, % at 7.49 µM | 330,000 tested, 0.78% active;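 active means mean ATP rescue above about 67%, or every replicate alone reaching that limit, limit read from the data, passing the limit was not always enough; inconclusive means no clear call, values can overlap the other calls; inactive means mean under the limit and some replicate under it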;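 further: myotubes were challenged with 10 µM simvastatin during compound exposure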
SR-BI DiI-HDL act = activators of SR-BI mediated DiI-HDL uptake, primary screen, ldlA[mSR-BI] CHO cells, DiI fluorescence; 3 h; 100 = double the neutral-control signal; activation, % at 12.5 µM; 320,000 tested, 0.096% active; AID 504775, 2011;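 active means mean replicate activation of at least 60% and every replicate at or above 60%; inconclusive means mean or all-replicate condition met, but not both; inactive means mean below 60% and not all replicates reaching 60%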;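 further: 0% = median plate neutral-control signal and 100% = twice that signal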
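Test system: SR-BI-overexpressing, LDLR-lacking CHO cells; Also added: labelled HDL, 10 µg/mL; Measured by: bottom-read cell fluorescence after medium removal, ex 550/em 595 nm; Timing: 3 h uptake period with compound, 37 °C; Buffer or medium: F12, 0.5% BSA, 25 mM HEPES; Doses: single compound concentration, delivered by pin transfer.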
SR-BI HDL uptake = inhibitors of SR-BI mediated HDL lipid uptake, primary screen, ldlA[mSR-BI] cells, fluorescence, single point; ldlA[mSR-BI] CHO cells, DiI-HDL uptake fluorescence, 3 h; inhibition, % at 12.5 µM; 320,000 tested, 0.96% active; AID 488896, 2010;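 active means mean replicate inhibition of at least 70% and a set share of replicates each scoring 70 or more; inconclusive means meets just one of the two criteria; inactive means fails both criteria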;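 further: 0% = median of neutral control wells and 100% = median of positive control wells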
Target sequence (Q61009 whole entry, looked up): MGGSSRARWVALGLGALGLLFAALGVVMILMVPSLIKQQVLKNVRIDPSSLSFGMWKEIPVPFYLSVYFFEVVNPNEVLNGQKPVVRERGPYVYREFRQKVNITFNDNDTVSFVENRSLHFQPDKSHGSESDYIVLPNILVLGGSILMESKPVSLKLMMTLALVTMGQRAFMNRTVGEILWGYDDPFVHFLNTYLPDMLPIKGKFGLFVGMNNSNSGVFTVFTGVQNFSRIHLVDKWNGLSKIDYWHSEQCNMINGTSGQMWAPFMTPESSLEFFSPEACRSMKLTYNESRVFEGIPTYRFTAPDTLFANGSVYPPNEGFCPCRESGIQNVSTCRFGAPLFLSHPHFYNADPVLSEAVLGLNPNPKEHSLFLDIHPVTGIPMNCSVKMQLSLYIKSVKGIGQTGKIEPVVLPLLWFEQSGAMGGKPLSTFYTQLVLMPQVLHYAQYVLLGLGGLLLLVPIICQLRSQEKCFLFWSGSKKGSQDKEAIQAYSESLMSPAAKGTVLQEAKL
Starred values were filed as active, the others as inactive; i = inactive; ? = inconclusive; / = not tested or not shown. The list is not random: actives were taken first. Their share in the collection is about 1.7%.

SMILES | Vif imaging | Statin myotox sup | SR-BI DiI-HDL act | SR-BI HDL uptake
COc1cccc(S(=O)(=O)Nc2ccc3c(c2)C(=O)N(C)C[C@H](OC)[C@H](C)CN(C(=O)Cc2cccnc2)[C@H](C)CO3)c1 | / | 7.7 | / | /
COCCN(C(=S)Nc1ccc(OC)c(Cl)c1)C1CCN(C(C)=O)CC1 | 9.5 | -0.7 | / | /
C=Cc1cccc(NC(=O)c2ccc(NC(=O)c3ccco3)cc2)c1 | -4.6 | 2.8 | -92.4 | 92.4*
Cc1ccc(-n2c(C)cc(/C=N/NC(=O)c3ccncc3)c2C)cc1 | / | 3.0 | -29.6 | 29.6
COc1ccc(C(=O)NCC(=O)OCC(=O)N2CCC(C)CC2)cc1OC | -5.3 | / | -16.6 | 16.6
Cc1cc(C)cc(NC(=S)N=Nc2c(O)n(C)c3ccc(S(=O)(=O)N4CCOCC4)cc23)c1 | 2.3 | -94.7 | -86.6 | 86.6*
CC(Oc1ccccc1F)C(=O)NNC(=O)CCS(=O)(=O)c1ccccc1Cl (configuration not stated) | -14.0 | 32.8 | 4.8 | -4.8
CCOc1ccc(/C=N/NC(=O)Cc2csc(Nc3cccc(C(F)(F)F)c3)n2)cc1 | -15.5 | -4.8 | -76.8 | 76.8*
Cc1ccc(CN(C(=O)c2ccco2)C(C(=O)NC2CCCC2)c2ccc(N3CCOCC3)cc2)cc1 (configuration not stated) | -5.5 | 119.4* | 21.9 | -21.9
CCOc1ccc(NCc2nnc(SCC(=O)Nc3nc(-c4ccccc4)cs3)n2-c2ccccc2)cc1 | -8.6 | / | -74.7 | 74.7*
CCOc1ccc(-c2c(C(=O)N/N=C/c3cccs3)nnn2-c2nonc2N)cc1 | 82.3* | -1.3 | -80.7 | 80.7*
CC(=O)N1[C@@H]2Cn3c(cccc3=O)[C@H]1[C@@H](C(=O)NCC1CCCCC1)[C@@H]2CO | / | 16.3 | / | /
COc1ccc(S(=O)(=O)Nc2ccc3c(c2)C(=O)N([C@@H](C)CO)C[C@@H](C)[C@H](CN(C)C(=O)Nc2c(C)noc2C)OCCCC[C@H](C)O3)cc1 | / | 89.1* | / | /
Nc1c(C(=O)Nc2ccc(S(=O)(=O)N3CCCC3)cc2)sc2nc3ccc(OC(F)(F)F)cc3cc12 | 95.6* | / | -41.6 | 41.6
Cc1cccc(NC(=S)NNC(=S)NC2CCCCC2)c1C | 7.5 | / | 5.6 | -5.6
O=C(NC1CCCCC1)c1ccc([N+](=O)[O-])o1 | 24.9 | 69.4* | 0.8 | -0.8
O=C(N=c1ccn(-c2nc3ccccc3nc2NS(=O)(=O)c2ccc(Cl)cc2)cc1)c1cccs1 | 82.5* | / | / | /
COc1ccc(-c2noc(CCCOc3ccc(Cl)cc3Cl)n2)cc1 | -9.5 | 109.1* | -2.0 | 2.0
C/C(=N/Nc1ccc([N+](=O)[O-])cc1)c1c[nH]c2ccccc12 | / | -4.6 | -126.7 | 126.6*
O=C(O)CSc1nc(C(F)(F)F)cc(=O)n1-c1ccccc1 | -12.7 | 4.8 | -3.8 | 3.8
COc1cccc(/C=C2\SC(=S)N(c3cccnc3)C2=O)c1OC | 4.4 | / | 9.1 | -9.1
NC(=O)C(CC(=O)O)NC(=O)[C@@H]1CCCNc2c(I)cc([N+](=O)[O-])cc2C(=O)N[C@@H](CO)C(=O)N[C@@H](Cc2ccc(O)cc2)C(=O)N1 (some centres not stated) | 6.5 | 159.4* | 10.7 | -10.7
N#Cc1c(-c2ccccc2)cc(C2CC2)nc1SCC(=O)O | 1.7 | 10.5 | -1.6 | 1.6
C[C@@H]1CN([C@@H](C)CO)C(=O)c2cccc(NC(=O)Nc3ccc(F)cc3)c2O[C@@H]1CN(C)S(=O)(=O)c1ccccc1 | / | 37.0 | / | /
CC(C)CC(=O)Nc1sc2c(c1C#N)CC(C)(C)NC2(C)C | 55.6* | -1.7 | -6.7 | 6.7
SMILES | Vif imaging | Statin myotox sup | SR-BI DiI-HDL act | SR-BI HDL uptake
C[C@@H]1CN([C@H](C)CO)C(=O)c2cccc(NC(=O)c3ccc(-c4nccs4)cc3)c2O[C@H]1CN(C)C(=O)Nc1ccc(F)cc1 | / | -20.5 | / | /
COc1ccc(N=C2S/C(=C\c3cc(C)n(C)c3C)C(=O)N2CC(C)C)cc1 | 5.3 | 156.2* | -27.2 | 27.2
O=C(CN(C(=O)c1csnn1)c1ccc(F)cc1)NCc1ccc2c(c1)OCO2 | 74.5* | 24.6 | / | /
O=C(C[C@H]1CC[C@@H]2[C@H](COC[C@H](O)CN2C(=O)c2ccccc2F)O1)N1CCCCC1 | / | 5.4 | / | /
CC(C)Nc1nc(NC(C)C)nc(Nn2cnnc2)n1 | 0.4 | / | -9.1 | 9.1
CCCNC(=O)N1[C@H](CO)[C@@H]2c3ccccc3N(C(=O)c3ccncc3)C[C@@H]21 | / | -3.9 | / | /
C=C(C)C1CC=C(C)/C(=N/NC(=O)c2ccc(NC(=O)CC)cc2)C1 (configuration not stated) | -1.9 | 119.0* | 0.5 | -0.5
CC1(C(=O)OCC(=O)NC(=O)NCc2ccccc2)CC1(Cl)Cl (configuration not stated) | -9.1 | / | 62.5* | -62.5
CC(C)OCCCN1CC(=O)N2C(c3cccc([N+](=O)[O-])c3)c3[nH]c4ccccc4c3C[C@H]2C1=O (some centres not stated) | -8.2 | 29.3 | -81.0 | 81.0*
Cc1ccc(S(=O)(=O)N[C@@H](Cc2ccccc2)C(=O)N2CCC(C(=O)N[C@@H](CCC(N)=O)C(=O)O)CC2)cc1 | 59.0* | 5.2 | 31.5 | -31.5
COc1ccc(CSc2nnc(Cc3sc(-c4ccccc4)nc3-c3ccccc3)o2)cc1 | 16.8 | 96.5* | 8.1 | -8.1
CCc1ccc(CCC(=O)Nc2ccc(OC)cc2)o1 | 27.5 | 2.7 | 30.1 | -30.1
